Molecular target: T1, NAD-dependent protein deacetylase sirtuin-2 (Homo sapiens) (UniProt Q8IXJ6)
T1 sequence (whole entry): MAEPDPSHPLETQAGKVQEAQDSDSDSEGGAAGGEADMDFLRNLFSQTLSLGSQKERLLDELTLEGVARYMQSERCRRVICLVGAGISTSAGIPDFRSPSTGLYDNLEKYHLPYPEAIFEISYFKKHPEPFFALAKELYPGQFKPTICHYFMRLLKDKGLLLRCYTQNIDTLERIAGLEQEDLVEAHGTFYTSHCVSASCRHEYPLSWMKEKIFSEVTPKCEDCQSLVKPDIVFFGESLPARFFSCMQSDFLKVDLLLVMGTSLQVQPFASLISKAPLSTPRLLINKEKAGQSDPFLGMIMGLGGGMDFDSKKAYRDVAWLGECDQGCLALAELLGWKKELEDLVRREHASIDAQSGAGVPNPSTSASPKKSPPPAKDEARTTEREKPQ
Assay: Inhibition of recombinant human C-terminal His-tagged SIRT2 (50 to 389 end residues) expressed in Escherichia coli at 10 uM using p53 derived (379 to 382 residues) fluorogenic peptide substrate RHKK(Ac)-AMC preincubated for 10 mins followed by substrate addition in presence of NAD+ by fluorescence assay relative to control
In short: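 Two-step fluorogenic assay with p53 379–382 RHKK(Ac)-AMC. Compound (from 10 mM DMSO stock) preincubated ~10 min with human SIRT before substrate addition. Developer then releases fluorophore, read at ex 360/em 460 nm.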

Structure (SMILES) | inhibition
O=c1c2c3c(sc2ncn1Cc1cccc2cccnc12)CC(NCC1CCCO1)CC3 (centres undefined) | 58%
COc1ccccc1Cn1cnc2sc3c(c2c1=O)CCC(NCc1c(C)nn(C)c1C)C3 (centres undefined) | 37%
COc1ccc2ccccc2c1Cn1cnc2sc3c(c2c1=O)CCC(NCc1ccccc1F)C3 (centres undefined) | 64%
O=c1c2c3c(sc2ncn1Cc1cccc(-c2ccccc2)c1)CC(NCc1ccccc1Cl)CC3 (centres undefined) | 39%
COc1cccc(Cn2cnc3sc4c(c3c2=O)CCC(NCCc2cccnc2)C4)c1 (centres undefined) | 40%
O=c1c2c3c(sc2ncn1Cc1cccc2ccccc12)CC(NCc1ccc(Cl)cc1)CC3 (centres undefined) | 64%
COc1cccc(CNC2CCc3c(sc4ncn(Cc5ccc6ccccc6c5)c(=O)c34)C2)c1 (centres undefined) | 51%
COc1cccc(NC2CCc3c(sc4ncn(Cc5ccc6ccccc6c5)c(=O)c34)C2)c1 (centres undefined) | 37%
O=c1c2c3c(sc2ncn1Cc1cccc2cccnc12)CC(NCc1ccccc1F)CC3 (centres undefined) | 49%
COc1ccccc1CCNC1CCc2c(sc3ncn(Cc4cccc5cccnc45)c(=O)c23)C1 (centres undefined) | 63%
COc1ccc(NC2CCc3c(sc4ncn(Cc5cccc(-c6ccccc6)c5)c(=O)c34)C2)cc1 (centres undefined) | 31%
O=c1c2c3c(sc2ncn1Cc1cccc2cccnc12)CC(NC1CCOCC1)CC3 (centres undefined) | 51%
COc1cccc(Cn2cnc3sc4c(c3c2=O)CCC(NCC2CCCCC2)C4)c1 (centres undefined) | 62%
COc1ccc(Cn2cnc3sc4c(c3c2=O)CCC(NCc2cccc(F)c2)C4)c2ccccc12 (centres undefined) | 59%
COc1ccc(NC2CCc3c(sc4ncn(Cc5ccc(OC)c6ccccc56)c(=O)c34)C2)cc1 (centres undefined) | 41%
COc1cccc(NC2CCc3c(sc4ncn(Cc5cccc6ccccc56)c(=O)c34)C2)c1 (centres undefined) | 46%
COc1ccccc1NC1CCc2c(sc3ncn(Cc4cccc5ccccc45)c(=O)c23)C1 (centres undefined) | 22%
COc1ccc2ccccc2c1Cn1cnc2sc3c(c2c1=O)CCC(NC1CCc2ccccc21)C3 (centres undefined) | 59%
O=c1c2c3c(sc2ncn1Cc1cccc2ccccc12)CC(NC1CCCC1)CC3 (centres undefined) | 61%
O=c1c2c3c(sc2ncn1Cc1ccc2ccccc2c1)CC(NCCC1CCCCC1)CC3 (centres undefined) | 59%
COc1ccc(Cn2cnc3sc4c(c3c2=O)CCC(NCc2cccs2)C4)c2ccccc12 (centres undefined) | 71%
O=c1c2c3c(sc2ncn1Cc1cccc2cccnc12)CC(Nc1ccc2c(c1)OCO2)CC3 (centres undefined) | 76%
COc1cccc(Cn2cnc3sc4c(c3c2=O)CCC(NCc2cccnc2)C4)c1 (centres undefined) | 27%

Structure (SMILES) | inhibition
O=c1c2c3c(sc2ncn1Cc1ccc2ccccc2c1)CC(NC1CCOCC1)CC3 (centres undefined) | 52%
COc1ccc(Cn2cnc3sc4c(c3c2=O)CCC(Nc2ccc3c(c2)OCO3)C4)c2ccccc12 (centres undefined) | 38%
COc1ccccc1NC1CCc2c(sc3ncn(Cc4c(OC)ccc5ccccc45)c(=O)c23)C1 (centres undefined) | 29%
COc1ccc(CNC2CCc3c(sc4ncn(Cc5ccccc5)c(=O)c34)C2)cn1 (centres undefined) | 48%
Cc1cccc(NC2CCc3c(sc4ncn(Cc5ccc6ccccc6c5)c(=O)c34)C2)c1 (centres undefined) | 31%
COc1ccc2ccccc2c1Cn1cnc2sc3c(c2c1=O)CCC(NCc1cncnc1)C3 (centres undefined) | 33%
O=c1c2c3c(sc2ncn1Cc1cccc2cccnc12)CC(NCC1CCOC1)CC3 (centres undefined) | 60%
O=c1c2c3c(sc2ncn1Cc1cccc2ccccc12)CC(NCC1CCOC1)CC3 (centres undefined) | 72%
O=c1c2c3c(sc2ncn1Cc1ccccc1)CC(NCc1cncnc1)CC3 (centres undefined) | 18%
Cc1ccc(NC2CCc3c(sc4ncn(Cc5cccc(-c6ccccc6)c5)c(=O)c34)C2)cc1 (centres undefined) | 27%
COc1ccc(Cn2cnc3sc4c(c3c2=O)CCC(NCCN2CCOCC2)C4)c2ccccc12 (centres undefined) | 76%
COc1ccc(Cn2cnc3sc4c(c3c2=O)CCC(NCC2CCOC2)C4)c2ccccc12 (centres undefined) | 70%
COc1ccc2ccccc2c1Cn1cnc2sc3c(c2c1=O)CCC(NCc1cccc(Cl)c1)C3 (centres undefined) | 50%
Cc1noc(C)c1CNC1CCc2c(sc3ncn(Cc4cccc(-c5ccccc5)c4)c(=O)c23)C1 (centres undefined) | 60%
COc1ccccc1Cn1cnc2sc3c(c2c1=O)CCC(NCc1ccncc1)C3 (centres undefined) | 64%
COc1ccc(Cn2cnc3sc4c(c3c2=O)CCC(Nc2ccc(F)cc2)C4)c2ccccc12 (centres undefined) | 56%
COc1ccc2ccccc2c1Cn1cnc2sc(CCN(C)C)c(C)c2c1=O | 30%
COc1ccc2ccccc2c1Cn1cnc2sc3c(c2c1=O)CCC(NCc1ccccc1Cl)C3 (centres undefined) | 40%
COc1ccccc1CCNC1CCc2c(sc3ncn(Cc4ccc5ccccc5c4)c(=O)c23)C1 (centres undefined) | 67%
COc1ccc2ccccc2c1Cn1cnc2sc(CCN)c(C)c2c1=O | 25%
COc1ccccc1NC1CCc2c(sc3ncn(Cc4cccc(-c5ccccc5)c4)c(=O)c23)C1 (centres undefined) | 26%
O=c1c2c3c(sc2ncn1Cc1ccccc1)CC(NCCc1cccnc1)CC3 (centres undefined) | 27%
COc1ccccc1CNC1CCc2c(sc3ncn(Cc4ccccc4)c(=O)c23)C1 (centres undefined) | 46%

Structure (SMILES) | inhibition
COc1ccc(CNC2CCc3c(sc4ncn(Cc5ccccc5OC)c(=O)c34)C2)cn1 (centres undefined) | 56%
Cc1cccc(NC2CCc3c(sc4ncn(Cc5cccc(-c6ccccc6)c5)c(=O)c34)C2)c1 (centres undefined) | 28%
O=c1c2c3c(sc2ncn1Cc1ccc2ccccc2c1)CC(NCc1ccc(Cl)cc1)CC3 (centres undefined) | 49%
COc1cccc(Cn2cnc3sc4c(c3c2=O)CCC(NCc2ccccn2)C4)c1 (centres undefined) | 18%
COc1cccc(Cn2cnc3sc4c(c3c2=O)CCC(NC2CCc3ccccc32)C4)c1 (centres undefined) | 64%
COc1ccccc1NC1CCc2c(sc3ncn(Cc4cccc5cccnc45)c(=O)c23)C1 (centres undefined) | 69%
COc1ccc2ccccc2c1Cn1cnc2sc3c(c2c1=O)CCC(NCCNC(C)=O)C3 (centres undefined) | 44%
O=c1c2c3c(sc2ncn1Cc1cccc(-c2ccccc2)c1)CC(NCc1cccc(Cl)c1)CC3 (centres undefined) | 43%
N#Cc1ccc(CNC2CCc3c(sc4ncn(Cc5cccc(-c6ccccc6)c5)c(=O)c34)C2)cc1 (centres undefined) | 75%
COc1ccc2ccccc2c1Cn1cnc2sc(CCNCC3CCOC3)c(C)c2c1=O (centres undefined) | 65%
COc1ccc2ccccc2c1Cn1cnc2sc3c(c2c1=O)CCC(Nc1cccc(C)c1)C3 (centres undefined) | 27%
COc1cccc(Cn2cnc3sc4c(c3c2=O)CCC(NCc2cncnc2)C4)c1 (centres undefined) | 18%
COc1cccc(Cn2cnc3sc4c(c3c2=O)CCC(NCc2ccncc2)C4)c1 (centres undefined) | 59%
O=c1c2c3c(sc2ncn1Cc1ccccc1)CC(NCc1ccco1)CC3 (centres undefined) | 33%
COc1cccc(Cn2cnc3sc4c(c3c2=O)CCC(NCc2ccc(OC)nc2)C4)c1 (centres undefined) | 28%
O=c1c2c3c(sc2ncn1Cc1ccccc1)CC(NCCc1ccncc1)CC3 (centres undefined) | 18%
O=c1c2c3c(sc2ncn1Cc1cccc2ccccc12)CC(NCc1ccccc1)CC3 (centres undefined) | 66%
COCCNC1CCc2c(sc3ncn(Cc4c(OC)ccc5ccccc45)c(=O)c23)C1 (centres undefined) | 44%
CC(=O)NCCNC1CCc2c(sc3ncn(Cc4cccc(-c5ccccc5)c4)c(=O)c23)C1 (centres undefined) | 65%
O=c1c2c3c(sc2ncn1Cc1ccccc1)CC(NCc1ccncc1)CC3 (centres undefined) | 33%
COc1ccc2ccccc2c1Cn1cnc2sc3c(c2c1=O)CCC(NCc1ccc(C#N)cc1)C3 (centres undefined) | 75%
O=c1c2c3c(sc2ncn1Cc1cccc2ccccc12)CC(Nc1ccc(F)cc1)CC3 (centres undefined) | 50%
COc1ccccc1CNC1CCc2c(sc3ncn(Cc4cccc5ccccc45)c(=O)c23)C1 (centres undefined) | 60%

Structure (SMILES) | inhibition
COc1cccc(CNC2CCc3c(sc4ncn(Cc5cccc6ccccc56)c(=O)c34)C2)c1 (centres undefined) | 59%
COc1ccccc1Cn1cnc2sc3c(c2c1=O)CCC(NCC1CCCO1)C3 (centres undefined) | 27%
Cc1cccc(NC2CCc3c(sc4ncn(Cc5cccc6cccnc56)c(=O)c34)C2)c1 (centres undefined) | 62%
COc1cccc(NC2CCc3c(sc4ncn(Cc5ccc(OC)c6ccccc56)c(=O)c34)C2)c1 (centres undefined) | 25%
COCCNC1CCc2c(sc3ncn(Cc4ccc(OC)c5ccccc45)c(=O)c23)C1 (centres undefined) | 70%
O=c1c2c3c(sc2ncn1Cc1ccc2ccccc2c1)CC(NCc1cccs1)CC3 (centres undefined) | 62%
O=c1c2c3c(sc2ncn1Cc1ccc2ccccc2c1)CC(NC1CCc2ccccc21)CC3 (centres undefined) | 60%
O=c1c2c3c(sc2ncn1Cc1cccc(-c2ccccc2)c1)CC(Nc1ccc2c(c1)OCO2)CC3 (centres undefined) | 33%
COc1cccc(CNC2CCc3c(sc4ncn(Cc5ccccc5)c(=O)c34)C2)c1 (centres undefined) | 48%
O=c1c2c3c(sc2ncn1Cc1cccc2ccccc12)CC(NCc1cccc(F)c1)CC3 (centres undefined) | 65%
O=c1c2c3c(sc2ncn1Cc1cccc(-c2ccccc2)c1)CC(NCc1cccs1)CC3 (centres undefined) | 66%
COCCNC1CCc2c(sc3ncn(Cc4ccc5ccccc5c4)c(=O)c23)C1 (centres undefined) | 45%
COc1ccc2ccccc2c1Cn1cnc2sc3c(c2c1=O)CCC(NCc1ccc(Cl)cc1)C3 (centres undefined) | 40%
O=c1c2c3c(sc2ncn1Cc1cccc(-c2ccccc2)c1)CC(NC1CCc2ccccc21)CC3 (centres undefined) | 45%
COc1ccccc1Cn1cnc2sc3c(c2c1=O)CCC(NCc1ccccn1)C3 (centres undefined) | 35%
N#Cc1ccc(CNC2CCc3c(sc4ncn(Cc5ccc6ccccc6c5)c(=O)c34)C2)cc1 (centres undefined) | 67%
COc1ccc(Cn2cnc3sc4c(c3c2=O)CCC(NCc2cccc(Cl)c2)C4)c2ccccc12 (centres undefined) | 6.5%
COc1ccc2ccccc2c1Cn1cnc2sc3c(c2c1=O)CCC(NC1CCCc2ccccc21)C3 (centres undefined) | 34%
Cc1noc(C)c1CNC1CCc2c(sc3ncn(Cc4ccc5ccccc5c4)c(=O)c23)C1 (centres undefined) | 67%
COc1ccc2ccccc2c1Cn1cnc2sc(CCNCc3ccc(C#N)cc3)c(C)c2c1=O | 51%

Reference: ChEMBL document CHEMBL4004822, “Thienopyrimidinone Based Sirtuin-2 (SIRT2)-Selective Inhibitors Bind in the Ligand Induced Selectivity Pocket” (J Med Chem, 2017)
